In ChEMBL document CHEMBL1926656, “Cyclopeptide Alkaloids from Ziziphus apetala” (J Nat Prod, 2011):
Calls of active or inactive are those of the source. The rule behind the calls is not given here.

Tests used:
BGC-823 = experiment: Cytotoxicity against human BGC823 cells; format: functional, cell-based
HeLa = experiment: Cytotoxicity against human HeLa cells; format: functional, cell-based
[1] = biological target: 11-beta-hydroxysteroid dehydrogenase 1 (Mus musculus, UniProt P50172); experiment: Inhibition of mouse 11beta-HSD1 expressed in human HEK293 cells assessed as conversion of [3H]cortisone to [3H]cortisol by scintillation proximity assay; format: cell-based
Method in brief: (§1)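 Full-length human or mouse 11β-HSD1 cDNA in pcDNA3, stably expressed in HEK-293 cells selected with 700 μg/mL G418; microsomal fraction used as enzyme. Microsomes incubated with NADPH and [3H]cortisone; [3H]cortisol product captured by monoclonal antibody on protein A-coated SPA beads. Glycyrrhizinic acid positive control. IC50 as mean ± SD, n = 3.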

[2] = biological target: 11-beta-hydroxysteroid dehydrogenase 1 (Homo sapiens, UniProt P28845); experiment: Inhibition of human 11beta-HSD1 expressed in human HEK293 cells assessed as conversion of [3H]cortisone to [3H]cortisol by scintillation proximity assay; format: cell-based; method in brief: as §1
Sequence of 11-beta-hydroxysteroid dehydrogenase 1 (Homo sapiens, UniProt P28845) (P28845 whole entry): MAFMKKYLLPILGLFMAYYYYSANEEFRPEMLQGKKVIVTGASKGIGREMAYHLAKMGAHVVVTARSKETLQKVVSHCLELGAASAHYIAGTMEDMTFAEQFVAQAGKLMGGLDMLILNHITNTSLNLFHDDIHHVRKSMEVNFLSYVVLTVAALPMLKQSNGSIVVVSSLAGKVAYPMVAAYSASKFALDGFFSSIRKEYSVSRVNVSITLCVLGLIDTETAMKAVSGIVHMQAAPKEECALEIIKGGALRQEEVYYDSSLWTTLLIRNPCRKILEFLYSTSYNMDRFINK

Sequence of 11-beta-hydroxysteroid dehydrogenase 1 (Mus musculus, UniProt P50172) (P50172 whole entry): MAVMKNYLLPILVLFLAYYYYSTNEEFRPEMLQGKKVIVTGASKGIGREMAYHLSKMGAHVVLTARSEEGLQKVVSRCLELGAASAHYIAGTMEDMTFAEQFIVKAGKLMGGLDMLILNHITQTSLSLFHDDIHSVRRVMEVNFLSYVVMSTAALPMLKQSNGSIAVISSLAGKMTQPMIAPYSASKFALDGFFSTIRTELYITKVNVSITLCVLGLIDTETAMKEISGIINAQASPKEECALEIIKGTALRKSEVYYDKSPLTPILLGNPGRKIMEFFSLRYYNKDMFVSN

Row | SMILES | Activity (BGC-823) | Activity (HeLa) | IC50 [1] | IC50 [2]
1 | CC(C)[C@H](NC(=O)[C@H](C)[N+](C)(C)[O-])C(=O)N1CC[C@@H]2Oc3ccc(cc3)/C=C\NC(=O)[C@H](Cc3ccccc3)NC(=O)[C@H]21 | inactive | inactive | – | –
2 | CC(C)[C@@H](C(=O)N1CC[C@@H]2Oc3ccc(cc3)/C=C\NC(=O)[C@H](Cc3ccccc3)NC(=O)[C@H]21)N1CN(C)[C@@H](C)C1=O | inactive | inactive | – | –
3 | CC(C)[C@H](NC(=O)C(C)N(C)C=O)C(=O)N1CC[C@@H]2Oc3ccc(cc3)/C=C\NC(=O)[C@H](Cc3ccccc3)NC(=O)[C@H]21 (stereo not given in full) | inactive | inactive | – | –
4 | CN[C@@H](C)C(=O)N[C@H](C(=O)N1CC[C@@H]2Oc3ccc(cc3)/C=C\NC(=O)[C@H](Cc3ccccc3)NC(=O)[C@H]21)C(C)C | inactive | inactive | – | –
5 | CC(C)[C@H](NC(=O)[C@@H](C)N(C)C)C(=O)N1CC[C@@H]2Oc3ccc(cc3)/C=C\NC(=O)[C@H](Cc3ccccc3)NC(=O)[C@H]21 | inactive | inactive | – | –
6 | C/C(=N/O)C(=O)N[C@H](C(=O)N1CC[C@@H]2Oc3ccc(cc3)/C=C\NC(=O)[C@H](Cc3ccccc3)NC(=O)[C@H]21)C(C)C | inactive | inactive | – | –
7 | CC1(C)[C@@H](O[C@H]2O[C@H](C(=O)O)[C@@H](O)[C@H](O)[C@H]2O[C@@H]2O[C@H](C(=O)O)[C@@H](O)[C@H](O)[C@H]2O)CC[C@]2(C)[C@H]3C(=O)C=C4[C@@H]5C[C@@](C)(C(=O)O)CC[C@]5(C)CC[C@@]4(C)[C@]3(C)CC[C@@H]12 [GLYCYRRHIZIN] | – | – | 0.0295 µM | 0.0186 µM
8 | CC(C)[C@H](NC(=O)[C@@H](C)[N+](C)(C)[O-])C(=O)N1CC[C@@H]2Oc3ccc(cc3)/C=C\NC(=O)[C@H](Cc3ccccc3)NC(=O)[C@H]21 | inactive | inactive | – | –
9 | CC(C)[C@H](NC(=O)[C@H](C)N(C)C)C(=O)N1CC[C@@H]2Oc3ccc(cc3)/C=C\NC(=O)[C@H](Cc3ccccc3)NC(=O)[C@H]21 [MAURITINE A] | inactive | inactive | 54.2 µM | 90.3 µM
